The EC50 is the midpoint of the concentration-response curve.

The nature of data set [1]: Singlet oxygen sensitization quantum yield. In kind it is physicochemical. The following applies: PF6 salts; for ΦΔ singlet oxygen quantum yield: air-saturated MeCN, excitation wavelength in brackets; for 1O2 quantum yield ΦΔ: MeCN. The method in brief: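 ΦΔ was measured from ¹O₂ emission near 1276 nm, relative to [Ru(bpy)₃](PF₆)₂ (ΦΔ = 0.56 in aerated MeCN). Samples were 5–20 μM PF₆⁻ salts in air-bubbled, CaH₂-distilled MeCN. Excitation was at the longest wavelength maximising 1268 nm emission. Absorbance and refractive index corrections were applied, in triplicate.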

Data set [2] deals with SK-MEL-28 human skin melanoma cells. The data set can be described thus: Resazurin. Format: cell-based.
Data set [3] can be described thus: Solubility in high ionic strength solvents. In kind it is physicochemical. The following applies: DPBS, media.
Data set [4] concerns SK-MEL-28 cells. Kind of data set: Resazurin. In kind it is cell-based, human. The method in brief: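 SK-MEL-28 cells were equilibrated at 1% O₂ for 2–3 h before dosing and kept hypoxic for at least 16 h. During illumination plates were sealed with qPCR films (about 20 °C, ≤1.5 h). Light was cool white (400–700 nm), green (523 nm) or red (633 nm) at 20 mW cm⁻² to 100 J cm⁻². Cells recovered in normoxia before the resazurin read. PI was dark EC50/light EC50.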
A general note: Alamar Blue is a resazurin reagent that responds to reducing activity.

Data set [5] has as its system SK-MEL-28 cells. The data set can be described thus: Sulforhodamine B. Format: cell-based, human. The note with it: SRB, hypoxia, across light treatments.
Data set [6] concerns SK-MEL-28 cells. Kind of data set: Os-4T interassay repeats, resazurin, normoxia. Format: cell-based, human.
Data set [7] concerns SK-MEL-28 cells. Kind of data set: Os-4T interassay repeats, resazurin, hypoxia. In kind it is cell-based, human. The method in brief: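 Hypoxic (1% O₂) SK-MEL-28 phototoxicity was read by resazurin across repeats under three light conditions. Repeat 0 was run in 96-well plates; repeats 1–5 were run within a month in 384-well plates. Plate maps, pipette tips and seed stock (repeats 4–5) were varied, and overhead lights were off in repeat 5. Cells were at passages 10–15, with three replicates per repeat.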

Data set [8] has as its system SK-MEL-28 human amelanotic melanoma cells. The data set can be described thus: External validation. In kind it is cell-based. The following applies: SK-MEL-28, external validation. The method in brief:
(§1)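 SK-MEL-28 and B16-F10 cells (B16-F10 grown in DMEM) in log phase were seeded and dosed with 1 nM–300 μM test compound diluted in DPBS (<1.2% v/v DMSO). Plates were irradiated 15–22 h after dosing with broadband projector visible light or a red 630 nm LED panel (33–40 mW cm⁻², 100 J cm⁻²). Resazurin was read at 48 h (530/620 nm). PI was dark EC50/light EC50.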

In data set [9] the test system is B16-F10 murine melanotic melanoma cells. The data set can be described thus: External validation. In kind it is cell-based. The method in brief: as §1
The test system of data set [10] is SK-MEL-28 cells. Kind of data set: NIR 733 nm photocytotoxicity, normoxia. The note with it: read-out: EC50 with 733 nm light, 100 J cm^–2, 5 mW cm^–2. Format: cell-based, human. The method in brief: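 Normoxic SK-MEL-28 monolayers in 384-well plates were illuminated with a 733 nm laser through a frontal diffuser (5 mW cm⁻², 100 J cm⁻²), with sham-treated dark controls. Viability was read by resazurin and EC50 was taken from the dose–response curve.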

Data set [11] relates to SK-MEL-28 cells. Kind of data set: NIR 753 nm photocytotoxicity on Modulight ML8500. The following applies: 10 μM, 300 mW cm^–2, 200*2 (≥400) J cm^–2, resazurin. Format: cell-based, human. The method in brief: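 SK-MEL-28 wells were illuminated one by one with a 753 nm laser at a constant 300 mW cm⁻² over 0–400 J cm⁻², at 37 °C and 5% CO₂. Viability was read by resazurin relative to dark wells, in triplicate.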

For a further data set, the system named is female C57BL/6J mice. Kind of data set: Maximum tolerated dose in mice. The following applies: ip doses above 100 mg kg^–1 (100, 125, 200); behaviour resolved after 2 h. Format: in vivo.
The conditions of data set [12]: aerated MeCN; cited from earlier work.
[13] abbreviates: read-out: EC50 ± SEM Dark, normoxia 18.5–21% O2, no light.
The mark [14] stands for this setting: read-out: visible EC50, normoxia, visible light 100 J cm^–2.

Several values for one entry are separate records, joined by “and”; a condition that tells them apart may be missing. Identical values can stand only once. Like-named read-outs stand apart in the source and are kept apart here.

As for [Os(phen)2(IP)]^2+ [Os-0T], the “ΦΔ singlet oxygen quantum yield” value in data set [1] is 0.43 [473].
As to `[Cl-].[Cl-].[Os+2].c1cnc2c(c1)ccc1cccnc12.c1cnc2c(c1)ccc1cccnc12.c1cnc2c(c1)ccc1cccnc12` [[Os(phen)3]Cl2, reference compound], the “PI regardless of wavelength” value in data set [2] (normoxia, visible, green or red) is reported as 2–4. In data set [2] (setting [13]), the EC50 came out at 158000 nM. The “solubility in high ionic strength solvents” value in data set [3] is > 300 µM.
As for [Os(phen)2(IP-1T)]^2+ [Os-1T], the “ΦΔ singlet oxygen quantum yield” value in [1] was 0.42 [473].
For [Os(phen)2(IP-2T)]^2+ [Os-2T], the “ΦΔ singlet oxygen quantum yield” value in [1] was 0.49 [472]. In addition, in [2] (setting [13]), the EC50 came out at 35700 nM.
Take [Os(phen)2(IP-4T)]^2+ [Os-4T]: the “1O2 quantum yield ΦΔ” value in data set [1] stood at 95%. The “ΦΔ singlet oxygen quantum yield” value in data set [1] was 0.95 [525]. Further, the concentration for a half-maximal effect (EC50) is 1 nM in [2] (read-out: EC50 with green light, normoxia, green 523 nm, 100 J cm^–2); 10 nM in data set [2] (read-out: EC50 with red light, normoxia, red 633 nm, 100 J cm^–2); 65100 nM in data set [2] (setting [13]); 0.018 nM in data set [2] (setting [14]); 651 to 835 nM with SK-MEL-28 cells [4] (read-out: light EC50 values in hypoxia, hypoxia 1% O2, across visible, green, red light); 1.16 to 25.4 nM in the data set on SK-MEL-28 cells [6] (read-out: EC50 range over repeats, green, normoxia). In addition, the EC50 in the data set on SK-MEL-28 cells [6] (read-out: EC50 range over repeats, red, normoxia) is 10 to 46.2 nM; in the data set with SK-MEL-28 cells [6] (read-out: EC50 range over repeats, visible, normoxia), 0.0178 to 8.91 nM; with SK-MEL-28 cells [6] (read-out: average dark EC50 across repeats, either oxygen condition (normoxia and hypoxia), <7% variation), 62800 nM; with SK-MEL-28 cells [6] (read-out: average normoxic EC50, green, normoxia, repeats) it was 11.7 nM; in the data set with SK-MEL-28 cells [6] (read-out: average normoxic EC50, red, normoxia, repeats), 30.8 nM; in the data set on SK-MEL-28 cells [6] (read-out: average normoxic EC50, visible, normoxia, repeats) it was 1.62 nM. The EC50 in data set [8] (read-out: red EC50) is 9.44 nM; in data set [8] (read-out: visible EC50) it was 2.91 nM; in [9] (read-out: visible EC50, B16-F10, external validation), 15 nM; with SK-MEL-28 cells [10], 803 nM. Also, the “PI Green” value with SK-MEL-28 cells [4] (hypoxia 1% O2, dark EC50/green EC50) is 91 and > 90. Moreover, the “PI Visible” value with SK-MEL-28 cells [4] (hypoxia 1% O2, dark EC50/visible EC50) is > 90; in [9] (B16-F10, dark EC50/visible EC50), > 20 000 and > 10^4. For the same compound, the “total growth inhibition (TGI), light-treated samples” value in the data set on SK-MEL-28 cells [5] lay in the range of 140 to 170 nM. Moreover, the “PI range across repeats and three light conditions” value in the data set with SK-MEL-28 cells [7] (hypoxia 1% O2) was in the range of 32 to 167. The “average hypoxic PI across the three light conditions” value in the data set with SK-MEL-28 cells [7] (hypoxia 1% O2, repeat 3 excluded) turned out to be 90. The “reduction of relative cell viability compared to dark” value in the data set with SK-MEL-28 cells [11] is on record as 14%. In the data set on female C57BL/6J mice, the observed clinical toxicity result is recorded as “mild toxicity”.
Take `F[P-](F)(F)(F)(F)F.F[P-](F)(F)(F)(F)F.[Ru+2].c1ccc(-c2ccccn2)nc1.c1ccc(-c2ccccn2)nc1.c1ccc(-c2ccccn2)nc1` [[Ru(bpy)3](PF6)2]: the “ΦΔ singlet oxygen quantum yield (standard)” value in data set [12] is 0.56.
With [Os(phen)2(IP-3T)]^2+ [Os-3T], in [1], the “1O2 quantum yield ΦΔ” value was found to be 51% and the “ΦΔ singlet oxygen quantum yield” value was 0.51 [525]. For the same compound, the “PI Green” value in data set [2] (normoxia, dark EC50/green 523 nm EC50) worked out at 103. In data set [2] (normoxia, dark EC50/visible EC50), the “PI Visible (phototherapeutic index)” value came to 369. In addition, the EC50 in data set [2] (setting [14]) was 153 nM.

The values are drawn from paper PMC7953430 (Chemical Science, 2020).
